Here are results for eight compounds from ChEMBL document CHEMBL1156507, “The M18 aspartyl aminopeptidase of the human malaria parasite Plasmodium falciparum” (J Biol Chem, 2007).

One assay deals with Plasmodium falciparum. The experiment in a line: Binding affinity against recombinant Plasmodium falciparum D10 M18AAP at 1.83 mM. The method, boiled down:
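Phosphonic/phosphinic amino-acid analogues and phosphinate dipeptides tested on rPfM18AAP in the fluorogenic assay: initial rate of H-Asp-NHMec hydrolysis (ex 370/em 460 nm) at pH 7.5, enzyme preincubated 30 min in 50 mM Tris-HCl; inhibited rates compared with an enzyme-plus-substrate control.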
In the case of `NC(CCC(=O)O)P(=O)(O)c1ccccc1` (centres undefined), the Activity came out at 20%.

Tested on in the next assay: not listed separately
Nature of the assay: Binding affinity against recombinant Plasmodium falciparum D10 M18AAP. The method in brief:
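Recombinant His6-tagged PfM18AAP was expressed in baculovirus-infected Sf9 cells and purified on Ni-NTA-agarose. Enzyme (60 nM) was preincubated 30 min in 50 mM Tris-HCl, pH 7.5, then added to the fluorogenic substrate H-Asp-NHMec. Initial hydrolysis rates were read by fluorescence (ex 370 nm, em 460 nm) with inhibitor present.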
With `CP(=O)(O)C(N)CC(=O)O` (centres undefined), the Ki is 395 µM. Same read-out and setting: with `NC(CCC(=O)O)P(=O)(O)c1ccccc1` (centres undefined) the figure was above 2000 µM; with `NC(CCCC(=O)O)P(=O)(O)O` (centres undefined), 105 µM; with `NC(CCP(=O)(O)O)P(=O)(O)O` (centres undefined), 4.4 µM. Same read-out and setting: under `N[C@@H](CCC(=O)O)P(=O)(O)O` stands 0.34 µM. Still for that read-out and setting: under `CC(CP(=O)(O)C(N)CC(=O)O)C(=O)O` (centres undefined) stands 183 µM; under `CC(CP(=O)(O)C(N)CCC(=O)O)C(=O)O` (centres undefined), 42.7 µM; under `NC(CC(=O)O)P(=O)(O)O` (centres undefined), 27 µM.
